This sample holds only a part of the variants without activity.

The chains are these.
B1: tRNA (parent)
chain: GUUCCGUUGGCGUAAUGGUAACGCGUCUCCCUCCUAAGGAGAAGACUGCGGGUUCGAGUCCCGUACGGAACG

Variants of B1 are the subject of this data set. The experiment in a line: yeast fitness relative to wild type (ratio to wild type); higher = fitter; tRNA-Arg(CCU), competitive growth, 37 C, YPD. The method, boiled down:
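For this measurement, the tRNA-Arg(CCU) gene was varied by chemical synthesis at a 3% per-site mutation rate across 69 sites, and each variant was placed at the native genomic locus in Saccharomyces cerevisiae. The pooled strains went through a 24-hour competition in YPD at 37°C in six parallel replicates, with amplicons from start and end populations read by 100-nucleotide paired-end sequencing. Darwinian fitness relative to wild type followed from the change in each genotype's frequency. Genotypes needed ≥ 100 starting reads, and estimates < 0.5 were set to 0.5.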
With GUUCCGUUGGCGUAAUGGUAACGCGUCUCCCUCCUAGGGAGAAGAAUGCGGGUUCGAGUCCCGUACGGAACG, the yeast fitness stood at 0.774.
For GUUCCGUUGGCGUAAUGGUAACGCGUCUCCCUCCUAGGGAGAAGACUGCGGGCUCGAGUCCCGUACAGAACG the value was no more than 0.5.
Turning to GUUCCGUUGGCGUAAUGGUAACGCGUCUCCCUCCUAUGGAGAAAACUGCGGGUUCGAGUCCCGUUCGGAACG, the yeast fitness was no more than 0.5.
For GUUCCGUUGGCGUAAUGGUAACGCGUCUCCCUCCUAUGGAGAAGACUGUGGGUUCGAGUCGCGUACGGAACG the value was no more than 0.5; for GUUCCGUUGGCGUAAUGGUAACGCGUCUCCCUCCUAGGGAGAAGACUGCGGGCUCGCGUCCCGUACGGAACG, no more than 0.5; for GUUCCGUUGGCGUAAUGGUAACGCGUCUCCCUCCUAUGGAGAAGACUGCGGGUUUGAGUCGCGUUCGGAACG, no more than 0.5.
As to GUUCCGUUGGCGUAAUGGUAACGCGUCUCCCUCCUAUGGAGAAGACUGCGGGUUCGAAUCCCGUACGGAACG, the yeast fitness came to 0.767.
For GUUCCGUUGGCGUAAUGGUAACGCGUCUCCCUCCUAGGGAGAAGACUGCGGGUUCGAGACCCGUACGGAACG the value was 0.663; for GUUCCGUUGGCGUAAUGGUAACGCGUCUCCCUCCUAUGGAGAAGACUGCGGGUUCGCGUCCCGGACGGAACG, no more than 0.5.
In the case of GUUCCGUUGGCGUAAUGGUAACGCGUCUCCCUCCUAUGGAGAAGACUGUGGGUUCGAAUCCCGUACGGAACG, the yeast fitness came out at 0.57.
As for GUUCCGUUGGCGUAAUGGUAACGCGUCUCCCUCCUAAAGAGAAGACUGCGGGUACGAGUCCCGUACGGAACG, the figure is 0.628.
For GUUCCGUUGGCGUAAUGGUAACGCGUCUCCCUCCUAAAGAGAAGACCGCGGGUUCGAGUCCCGUACGGAACG the value was 0.837; for GUUCCGUUGGCGUAAUGGUAACGCGUCUCCCUCCUAUGGAGAAGACUGCGGGUUCGAGUCGCGUACGGAACG, 0.529; for GUUCCGUUGGCGUAAUGGUAACGCGUCUCCCUCCUAACGUGAAGACUGCGGGUCCGAGUCCCGUACGGAACG, no more than 0.5.
As for GUUCCGUUGGCGUAAUGGUAACGCGUCUCCCUCCUAGCGAGAAGACUGCGGAUUCGAGUCUCGUACGGAACG, the figure is 0.653.
In the case of GUUCCGUUGGCGUAAUGGUAACGCGUCUCCCUCCUAUGGAGAAGACUGCGGGUUCGAGUCCCGUACGGAUCG, the yeast fitness was 0.655.
For GUUCCGUUGGCGUAAUGGUAACGCGUCUCCCUCCUAAAGAGAAGACUGCGGGUUCGAGUCCUGUACGGAUCG the value was 0.577; for GUUCCGUUGGCGUAAUGGUAACGCGUCUCCCUCCUAGGGAGAAGACUGCGGGUUCGACUCCCGUACGGCACG, 0.623; for GUUCCGUUGGCGUAAUGGUAACGCGUCUCCCUCCUAGGGAGUAGACUGCGGGUUCGAGUCCCGUACGGAACG, 0.787.
GUUCCGUUGGCGUAAUGGUAACGCGUCUCCCUCCUAGGGAGAAAACUGCGGGUUCGAGUCCCGUACGGACCG: the yeast fitness was 0.859.
Regarding GUUCCGUUGGCGUAAUGGUAACGCGUCUCCCUCCUAGGGAGAAGACUGCGGGUUCGAGUCCCCUUCGGAACG, the yeast fitness was no more than 0.5.
Consider GUUCCGUUGGCGUAAUGGUAACGCGUCUCCCUCCUAAAGAGACGACUGCGGGUUCGAGUCCCGUCCGGAACG, for which the yeast fitness was no more than 0.5.
As for GUUCCGUUGGCGUAAUGGUAACGCGUCUCCCUCCUAAAGGGAAGACUGUGGGUUCGAGUCCCGUAAGGAACG, the yeast fitness is no more than 0.5.
On to GUUCCGUUGGCGUAAUGGUAACGCGUCUCCCUCCUAACGAGAAGGCUGCGGGUUCGAGUCCCGUACGGAACG, for which the yeast fitness was determined as 0.641.
With GUUCCGUUGGCGUAAUGGUAACGCGUCUCCCUCCUAAAGAGAAGACUGCGGGUUCAAGUCCCGUACGGAACG, the yeast fitness was 1.02.
As for GUUCCGUUGGCGUAAUGGUAACGCGUCUCCCUCCUAACGCGAAGACUGCGCGUUCGAGUCCUGUACGGUACG, the figure is no more than 0.5.
Regarding GUUCCGUUGGCGUAAUGGUAACGCGUCUCCCUCCUAAAGAGAAGACUGCGGGUUCGUGUCCCGUACGGAACG, the yeast fitness is 0.772.
With GUUCCGUUGGCGUAAUGGUAACGCGUCUCCCUCCUAAAGAGAAGACUGCGGGUUCGACUCCCGUACGGAUCG, the yeast fitness amounted to 0.748.
For GUUCCGUUGGCGUAAUGGUAACGCGUCUCCCUCCUAUGGAGAAGACUGCGGGUUCGAGUCCCGUACAGAACG the value was 0.724; for GUUCCGUUGGCGUAAUGGUAACGCGUCUCCCUCCUAACGAGAGGACUGCGGGUUCGAGUCCGGUACGGAACG, no more than 0.5; for GUUCCGUUGGCGUAAUGGUAACGCGUCUCCCUCCUAGGGAGAAGACUGCGGGUUCGAAUCCCGUACGGAACG, 0.976.
For GUUCCGUUGGCGUAAUGGUAACGCGUCUCCCUCCUAGGGAGAAGACUGCGGGUUCGACUCCCGUACGGAACG the value was 0.719; for GUUCCGUUGGCGUAAUGGUAACGCGUCUCCCUCCUAUGGAGAAGACUGCGGGGUCAAGUCCCGUACGGACCG, no more than 0.5; for GUUCCGUUGGCGUAAUGGUAACGCGUCUCCCUCCUAACGAGAUGGCUGCGGGUUCGAGUCCCGUACGGAACG, no more than 0.5.
For GUUCCGUUGGCGUAAUGGUAACGCGUCUCCCUCCUAGGGAGAAGAUUGCGGGUUCGAGGCCCGUACGGAACG the value was 0.508.
Regarding GUUCCGUUGGCGUAAUGGUAACGCGUCUCCCUCCUAGGGAGAAGACUGCGGGUUCGAGUCCCGUACAGAACG, the yeast fitness was found to be 0.819.
On to GUUCCGUUGGCGUAAUGGUAACGCGUCUCCCUCCUAAAGUGAAGACUGCCGGUUCGAGUGCCGUACGGAGCG, for which the yeast fitness amounted to 0.526.
As for GUUCCGUUGGCGUAAUGGUAACGCGUCUCCCUCCUAGGGAGAAGACUGCGGGUUCGAGUCCUGUACGGAACG, the yeast fitness was 0.864.

These data come from the RNAGym collection of RNA variant scans (doi:10.1126/science.aae0568).
